Results from ChEMBL document CHEMBL1122624, “Activity of novel aminocannabinoids in baboons” (J Med Chem, 1984).
Activity calls are given as the source filed them. The calls are words filed in the database; no cut-off is given here.

Columns and labels:
Assay type in all cases: functional, organism-based
[1] = test system: Cercopithecidae; experiment: Induction of yawning and scratching was determined in Baboons at a dose 0.1 mg/kg; absent; design: dose 0.1 mg/kg
In short: (§1)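 Male or female baboons were given a single injection, with two animals per dose level. The same animals received the solvent alone 1 week later. Behaviour was scored by observation, including yawning, body scratching, motor activity, ptosis, posture and responsiveness.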

[2] = test system: Cercopithecidae; experiment: Induction of yawning and scratching was determined in Baboons at a dose 0.5 mg/kg; absent; design: dose 0.5 mg/kg; in short: as §1
[3] = test system: Cercopithecidae; experiment: Induction of yawning and scratching was determined in Baboons at a dose 1.0 mg/kg; absent; design: dose 1 mg/kg; in short: as §1
[4] = test system: Cercopithecidae; experiment: Psychotropic effects in Baboons at a dose 0.5 mg/kg; ++ = stupor, ataxia, suppression of motor activity, full ptosis, typical crouched posture (thinker position) kept for up to 3 h; design: dose 0.5 mg/kg; in short: as §1
[5] = test system: Cercopithecidae; experiment: Psychotropic effects in Baboons at a dose 1.0 mg/kg; +++ = severe stupor and ataxia, full ptosis, immobility, crouched posture lasting for more than 3 h, and absence of reaction to external stimuli; design: dose 1 mg/kg; in short: as §1
[6] = test system: Cercopithecidae; experiment: Psychotropic effects in Baboons at a dose 0.1 mg/kg; +/- = tranquility; design: dose 0.1 mg/kg; in short: as §1
[7] = test system: Cercopithecidae; experiment: Psychotropic effects in Baboons at a dose 2.0 mg/kg; - = no change; design: dose 2 mg/kg; in short: as §1
[8] = test system: Cercopithecidae; experiment: Induction of yawning and scratching was determined in Baboons at a dose 10.0 mg/kg; present; design: dose 10 mg/kg; in short: as §1
[9] = test system: Cercopithecidae; experiment: Induction of yawning and scratching was determined in Baboons at a dose 5.0 mg/kg; present; design: dose 5 mg/kg; in short: as §1
[10] = test system: Cercopithecidae; experiment: Induction of yawning and scratching was determined in Baboons at a dose 2.0 mg/kg; present; design: dose 2 mg/kg; in short: as §1
[11] = test system: Cercopithecidae; experiment: Psychotropic effects in Baboons at a dose 10.0 mg/kg; - = no change; design: dose 10 mg/kg; in short: as §1
[12] = test system: Cercopithecidae; experiment: Psychotropic effects in Baboons at a dose 5.0 mg/kg; - = no change; design: dose 5 mg/kg; in short: as §1
[13] = test system: Cercopithecidae; experiment: Psychotropic effects in Baboons at a dose 2.0 mg/kg; + = drowsiness, decreased motor activity, occasional partial ptosis, occasional head drop; design: dose 2 mg/kg; in short: as §1
[14] = test system: Cercopithecidae; experiment: Induction of yawning and scratching was determined in Baboons at a dose 2.0 mg/kg; absent; design: dose 2 mg/kg; in short: as §1
[15] = test system: Cercopithecidae; experiment: Psychotropic effects in Baboons at a dose 1.0 mg/kg; - = no change; design: dose 1 mg/kg; in short: as §1
[16] = test system: Cercopithecidae; experiment: Induction of yawning and scratching was determined in Baboons at a dose 4.0 mg/kg; absent; design: dose 4 mg/kg; in short: as §1
[17] = test system: Cercopithecidae; experiment: Psychotropic effects in Baboons at a dose 4.0 mg/kg; - = no change; design: dose 4 mg/kg; in short: as §1
[18] = test system: Cercopithecidae; experiment: Psychotropic effects in baboons at a dose 10.0 mg/kg; +/- = tranquility; design: dose 10 mg/kg; in short: as §1
[19] = test system: Cercopithecidae; experiment: Psychotropic effects in Baboons at a dose 0.1 mg/kg; ++ = stupor, ataxia, suppression of motor activity, full ptosis, typical crouched posture (thinker position) kept for up to 3 h; design: dose 0.1 mg/kg; in short: as §1
[20] = test system: Cercopithecidae; experiment: Psychotropic effects in Baboons at a dose 0.05 mg/kg; + = drowsiness, decreased motor activity, occasional partial ptosis, occasional head drop; design: dose 0.05 mg/kg; in short: as §1
[21] = test system: Cercopithecidae; experiment: Psychotropic effects in baboons at a dose 0.5 mg/kg; +++ = severe stupor and ataxia, full ptosis, immobility, crouched posture lasting for more than 3 h, and absence of reaction to external stimuli; design: dose 0.5 mg/kg; in short: as §1
[22] = test system: Cercopithecidae; experiment: Induction of yawning and scratching was determined in Baboons at a dose 0.05 mg/kg; absent; design: dose 0.05 mg/kg; in short: as §1
[23] = test system: Cercopithecidae; experiment: Induction of yawning and scratching was determined in Baboons at a dose 10.0 mg/kg; absent; design: dose 10 mg/kg; in short: as §1
[24] = test system: Cercopithecidae; experiment: Induction of yawning and scratching was determined in Baboons at a dose 5.0 mg/kg; absent; design: dose 5 mg/kg; in short: as §1
[25] = test system: Cercopithecidae; experiment: Psychotropic effects in Baboons at a dose 5.0 mg/kg; +/- = tranquility; design: dose 5 mg/kg; in short: as §1
[26] = test system: Cercopithecidae; experiment: Psychotropic effects in baboons at a dose 10.0 mg/kg;+/- = tranquility; design: dose 10 mg/kg; in short: as §1

`CCCCCc1cc(O)c2c(c1)OC(C)(C)[C@@H]1CC[C@@H](C)CC21` (stereo partly drawn) was tested. Which Activity [1] did it give?
Its Activity is “inactive”.

What about the Activity [2] of the same compound?
Its Activity is “inactive”.

What about the Activity [3] of the same compound?
Its Activity is “inactive”.

And the Activity [4]?
Its Activity is “severe stupor and ataxia, full ptosis, immobility, crouched posture lasting for more than 3 h, and absence of reaction to external stimuli”.

And the Activity [5]?
The Activity was “severe stupor and ataxia, full ptosis, immobility, crouched posture lasting for more than 3 h, and absence of reaction to external stimuli”.

And the Activity [6]?
The Activity was “+/-”.

Which Activity [7] does the source give for `CCCCCc1cc(O)c2c(c1)OC(C)(C)[C@@H]1CC[C@H](CN(C)C)CC21` (stereo partly drawn) here?
Its Activity is “inactive”.

What about the Activity [8] of the same compound?
Its Activity is “present”.

What about the Activity [9] of the same compound?
Its Activity is “present”.

And the Activity [10]?
Its Activity is “present”.

And the Activity [11]?
The Activity was “inactive”.

What about the Activity [12] of the same compound?
Its Activity is “inactive”.

For `CCCCCc1cc(O)c2c(c1)OC(C)(C)[C@@H]1CC[C@H](C)CC21` (stereo partly drawn), which Activity [13] is on record?
Its Activity is “drowsiness, decreased motor activity, occasional partial ptosis, occasional head drop”.

And the Activity [3]?
The Activity was “inactive”.

What about the Activity [14] of the same compound?
Its Activity is “inactive”.

What about the Activity [15] of the same compound?
The Activity was “inactive”.

Which results are given for `CCCCCc1cc(O)c2c(c1)OC(C)(C)[C@@H]1CCC(CN(C)C)CC21` (stereo partly drawn)?
Activity [7]: inactive; Activity [16]: inactive; Activity [14]: inactive; Activity [17]: inactive

For `CCCCCc1cc(O)c2c(c1)OC(C)(C)[C@@H]1CC[C@H](CNC)CC21` (stereo partly drawn), which Activity [7] is on record?
Its Activity is “inactive”.

And the Activity [8]?
The Activity was “present”.

And the Activity [9]?
Its Activity is “present”.

What about the Activity [10] of the same compound?
Its Activity is “present”.

And the Activity [12]?
Its Activity is “inactive”.

What about the Activity [18] of the same compound?
Its Activity is “+/-”.

What does the source list for `CCCCCc1cc(O)c2c(c1)OC(C)(C)[C@@H]1CC=C(C)C[C@@H]21`?
Activity [19]: Active; Activity [1]: inactive; Activity [2]: inactive; Activity [20]: Weak activity; Activity [21]: Active; Activity [22]: inactive

Which Activity [7] does the source give for `CCCCCc1cc(O)c2c(c1)OC(C)(C)[C@@H]1CCC(CNC)CC21` (stereo partly drawn) here?
The Activity was “inactive”.

What about the Activity [23] of the same compound?
The Activity was “inactive”.

And the Activity [24]?
Its Activity is “inactive”.

What about the Activity [14] of the same compound?
Its Activity is “inactive”.

And the Activity [25]?
The Activity was “+/-”.

And the Activity [26]?
The Activity was “+/-”.
